In ChEMBL document CHEMBL1142488, “Synthesis of N-substituted 5-[2-(N-alkylamino)ethyl]dibenzo[c,h][1,6]naphthyridines as novel topoisomerase I-targeting antitumor agents” (Bioorg Med Chem, 2008):

What was measured:
P388 = assay: Cytotoxicity against mouse P388 cells after MTT assay; format: functional, cell-based
Method in brief: (§1)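 Suspension cultures at 37 °C, 5% CO2, in RPMI with 10% heat-inactivated FBS, 2 mM L-glutamine, penicillin and streptomycin. Continuous 4-day exposure to a range of drug concentrations, then MTT read-out to give IC50. Drug-free control included. At least two runs, six replicate wells each.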

MDA-MB-435 (human) [1] = assay: Antitumor activity against human MDA-MB-435 cells xenografted in NCR/NU NU mouse assessed as tumor volume measured on day 35 initially dosed at 2 mg/kg, ip qd x 5/week for 2 weeks and was gradually increased to 6 mg/kg x 5/week schedule
[2] = Cytotoxicity against camptothecin-resistant human CPT-K5 cells after MTT assay; format: functional, cell-based; method in brief: as §1
MDA-MB-435 (human) [3] = assay: Antitumor activity against human MDA-MB-435 cells xenografted in NCR/NU NU mouse assessed as tumor volume measured on day 49 initially dosed at 2 mg/kg, ip qd x 5/week for 2 weeks and was gradually increased to 6 mg/kg x 5/week schedule
MDA-MB-435 (human) [4] = assay: Antitumor activity against human MDA-MB-435 cells xenografted in NCR/NU NU mouse assessed as tumor volume measured on day 7 initially dosed at 2 mg/kg, ip qd x 5/week for 2 weeks and was gradually increased to 6 mg/kg x 5/week schedule
MDA-MB-435 (human) [5] = assay: Antitumor activity against human MDA-MB-435 cells xenografted in NCR/NU NU mouse assessed as tumor volume measured on day 28 initially dosed at 2 mg/kg, ip qd x 5/week for 2 weeks and was gradually increased to 6 mg/kg x 5/week schedule
MDA-MB-435 (human) [6] = assay: Antitumor activity against human MDA-MB-435 cells xenografted in NCR/NU NU mouse assessed as tumor volume measured on day 42 initially dosed at 2 mg/kg, ip qd x 5/week for 2 weeks and was gradually increased to 6 mg/kg x 5/week schedule
[7] = Cytotoxicity against multidrug resistant human KBH5.0 cells overexpressing BCRP after MTT assay; format: functional, cell-based; conditions: KBH5.0 cell
Method in brief: (§2)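 IC50 after continuous 4-day exposure to varying drug concentrations, with MTT read at the end of day 4. A drug-free control was included. At least two runs, each in six replicate wells.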

MDA-MB-435 (human) [8] = assay: Antitumor activity against human MDA-MB-435 cells xenografted in NCR/NU NU mouse assessed as tumor volume measured on day 14 initially dosed at 2 mg/kg, ip qd x 5/week for 2 weeks and was gradually increased to 6 mg/kg x 5/week schedule
[9] = Cytotoxicity against human KB3-1 cells after MTT assay; format: functional, cell-based; conditions: KB 3-1; method in brief: as §2
[10] = Cytotoxicity against camptothecin-resistant and TOP1 deficient mouse P388/CPT45 cells after MTT assay; format: functional, cell-based; conditions: P388CPT45; method in brief: as §1
[11] = Cytotoxicity against human RPMI8402 cells after MTT assay; format: functional, cell-based; conditions: RPMI 8402; method in brief: as §1
[12] = Cytotoxicity against multidrug resistant human KBV-1 cells overexpressing MDR1 after MTT assay; format: functional, cell-based; conditions: KB-V1; method in brief: as §2
MDA-MB-435 (human) [13] = assay: Antitumor activity against human MDA-MB-435 cells xenografted in NCR/NU NU mouse assessed as tumor volume measured on day 21 initially dosed at 2 mg/kg, ip qd x 5/week for 2 weeks and was gradually increased to 6 mg/kg x 5/week schedule
[14] = biological target: T1, DNA topoisomerase 1 (Homo sapiens) (UniProt P11387); assay: Inhibition of human topoisomerase 1 mediated DNA cleavage assessed as effective drug concentration causing 10% YepG plasmid cleavage relative to camptothecin
T1 sequence (whole entry): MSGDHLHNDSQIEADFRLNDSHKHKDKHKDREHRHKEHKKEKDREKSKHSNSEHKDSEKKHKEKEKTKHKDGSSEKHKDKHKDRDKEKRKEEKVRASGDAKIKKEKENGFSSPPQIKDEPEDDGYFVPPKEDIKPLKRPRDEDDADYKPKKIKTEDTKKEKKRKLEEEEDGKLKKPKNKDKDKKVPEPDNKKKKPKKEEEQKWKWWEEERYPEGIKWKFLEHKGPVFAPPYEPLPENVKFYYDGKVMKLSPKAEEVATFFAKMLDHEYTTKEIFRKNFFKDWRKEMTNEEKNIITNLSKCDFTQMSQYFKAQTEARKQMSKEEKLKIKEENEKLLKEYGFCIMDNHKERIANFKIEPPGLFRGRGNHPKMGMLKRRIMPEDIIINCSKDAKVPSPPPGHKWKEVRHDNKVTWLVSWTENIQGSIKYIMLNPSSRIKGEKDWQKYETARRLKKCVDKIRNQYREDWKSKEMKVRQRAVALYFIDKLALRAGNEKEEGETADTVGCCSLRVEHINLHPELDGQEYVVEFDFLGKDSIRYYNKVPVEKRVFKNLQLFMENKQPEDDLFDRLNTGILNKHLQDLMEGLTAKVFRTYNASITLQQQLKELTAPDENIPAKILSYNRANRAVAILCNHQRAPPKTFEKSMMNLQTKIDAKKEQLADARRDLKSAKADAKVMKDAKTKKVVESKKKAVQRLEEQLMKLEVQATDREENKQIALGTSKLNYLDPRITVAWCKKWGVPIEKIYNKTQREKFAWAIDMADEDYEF
Method in brief: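 Stopped with SDS and proteinase K, 1 h at 37 °C. Alkali-denatured with NaOH/EDTA/sucrose/bromophenol blue, then run on neutral agarose gel.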

MDA-MB-435 (human) [15] = assay: Antitumor activity against human MDA-MB-435 cells xenografted in NCR/NU NU mouse assessed as tumor volume measured on day 21 initially dosed at 5 mg/kg, ip qd x 5/week for 2 weeks and was gradually increased to 6 mg/kg x 5/week for 2 weeks and adjusted to 6 mg/kg qd x 3/week for 1 week schedule
MDA-MB-435 (human) [16] = assay: Antitumor activity against human MDA-MB-435 cells xenografted in NCR/NU NU mouse assessed as tumor volume measured on day 14 initially dosed at 5 mg/kg, ip qd x 5/week for 2 weeks and was gradually increased to 6 mg/kg x 5/week for 2 weeks and adjusted to 6 mg/kg qd x 3/week for 1 week schedule
MDA-MB-435 (human) [17] = assay: Antitumor activity against human MDA-MB-435 cells xenografted in NCR/NU NU mouse assessed as tumor volume measured on day 7 initially dosed at 5 mg/kg, ip qd x 5/week for 2 weeks and was gradually increased to 6 mg/kg x 5/week for 2 weeks and adjusted to 6 mg/kg qd x 3/week for 1 week schedule
MDA-MB-435 (human) [18] = assay: Antitumor activity against human MDA-MB-435 cells xenografted in NCR/NU NU mouse assessed as tumor volume measured on day 49 initially dosed at 5 mg/kg, ip qd x 5/week for 2 weeks and was gradually increased to 6 mg/kg x 5/week for 2 weeks and adjusted to 6 mg/kg qd x 3/week for 1 week schedule
MDA-MB-435 (human) [19] = assay: Antitumor activity against human MDA-MB-435 cells xenografted in NCR/NU NU mouse assessed as tumor volume measured on day 28 initially dosed at 5 mg/kg, ip qd x 5/week for 2 weeks and was gradually increased to 6 mg/kg x 5/week for 2 weeks and adjusted to 6 mg/kg qd x 3/week for 1 week schedule
MDA-MB-435 (human) [20] = assay: Antitumor activity against human MDA-MB-435 cells xenografted in NCR/NU NU mouse assessed as tumor volume measured on day 35 initially dosed at 5 mg/kg, ip qd x 5/week for 2 weeks and was gradually increased to 6 mg/kg x 5/week for 2 weeks and adjusted to 6 mg/kg qd x 3/week for 1 week schedule
MDA-MB-435 (human) [21] = assay: Antitumor activity against human MDA-MB-435 cells xenografted in NCR/NU NU mouse assessed as tumor volume measured on day 42 initially dosed at 5 mg/kg, ip qd x 5/week for 2 weeks and was gradually increased to 6 mg/kg x 5/week for 2 weeks and adjusted to 6 mg/kg qd x 3/week for 1 week schedule
[22] = in the assay text read “relative to topotecan” for “relative to camptothecin”

Row | Compound | Activity [14, 22] | IC50 (P388) | Activity (MDA-MB-435 (human) [1]) | IC50 [2] | Activity (MDA-MB-435 (human) [3]) | Activity (MDA-MB-435 (human) [4]) | Activity (MDA-MB-435 (human) [5]) | Activity (MDA-MB-435 (human) [6]) | IC50 [7] | Activity (MDA-MB-435 (human) [8]) | IC50 [9] | IC50 [10] | IC50 [11] | IC50 [12] | Activity (MDA-MB-435 (human) [13]) | also measured
1 | C#CCN(CCn1c(=O)c2cc(OC)c(OC)cc2c2cnc3cc4c(cc3c21)OCO4)C(C)C | > 10 | 80 nM | 234 mm3 | > 10000 nM | 357 mm3 | 99 mm3 | 170 mm3 | 310 mm3 | 70 nM | 112 mm3 | 100 nM | 3700 nM | 65 nM | 430 nM | 165 mm3 | 
2 | CC[C@@]1(O)C(=O)OCc2c1cc1n(c2=O)Cc2cc3ccccc3nc2-1 [CAMPTOTHECIN] |  |  |  | > 10000 nM |  |  |  |  |  |  |  | > 10000 nM | 6 nM |  |  | 
3 | CC[C@@]1(O)C(=O)OCc2c1cc1n(c2=O)Cc2cc3c(CN(C)C)c(O)ccc3nc2-1 [TOPOTECAN] | 1 |  |  | > 10000 nM |  |  |  |  | 440 nM |  | 40 nM | > 10000 nM | 21 nM |  |  | 
4 | COc1cc2c(=O)n(CCN(CC#N)C(C)C)c3c4cc5c(cc4ncc3c2cc1OC)OCO5 | < 0.2 | 2 nM |  | 1300 nM |  |  |  |  | 9 nM |  | 6 nM | 60 nM | 2 nM | 43 nM |  | Activity (MDA-MB-435 (human) [15]): 213 mm3; Activity (MDA-MB-435 (human) [16]): 175 mm3; Activity (MDA-MB-435 (human) [17]): 142 mm3; Activity (MDA-MB-435 (human) [18]): 314 mm3; Activity (MDA-MB-435 (human) [19]): 220 mm3; Activity (MDA-MB-435 (human) [20]): 250 mm3; Activity (MDA-MB-435 (human) [21]): 286 mm3
5 | CCOc1cc2c(=O)n(CCN(C)C)c3c4cc5c(cc4ncc3c2cc1OCC)OCO5 |  | 15 nM |  | 140 nM |  |  |  |  | 100 nM |  | 70 nM | 13 nM | 150 nM | 190 nM |  | Activity [14]: > 10
6 | COc1cc2c(=O)n(CCN(CC(F)(F)F)C(C)C)c3c4cc5c(cc4ncc3c2cc1OC)OCO5 | > 10 | 1100 nM |  | > 10000 nM |  |  |  |  | 1100 nM |  | 1000 nM | > 10000 nM | 1900 nM | 4400 nM |  | 

Continued, in another order:

Row | Activity [14, 22] | Compound | IC50 (P388) | Activity (MDA-MB-435 (human) [1]) | IC50 [2] | Activity (MDA-MB-435 (human) [3]) | Activity (MDA-MB-435 (human) [4]) | Activity (MDA-MB-435 (human) [5]) | Activity (MDA-MB-435 (human) [6]) | IC50 [7] | Activity (MDA-MB-435 (human) [8]) | IC50 [9] | IC50 [10] | IC50 [11] | IC50 [12] | Activity (MDA-MB-435 (human) [13]) | also measured
7 | > 10 | CCN(CCn1c(=O)c2cc(OC)c(OC)cc2c2cnc3cc4c(cc3c21)OCO4)CC(F)(F)F | 610 nM | 435 mm3 | > 10000 nM | 718 mm3 | 127 mm3 | 310 mm3 | 543 mm3 | 750 nM | 176 mm3 | 650 nM | > 10000 nM | 700 nM | 2900 nM | 268 mm3 | 
8 | > 10 | COc1cc2c(=O)n(CCN(C)CC(F)(F)F)c3c4cc5c(cc4ncc3c2cc1OC)OCO5 | 250 nM |  | > 10000 nM |  |  |  |  | 630 nM |  | 410 nM | > 10000 nM | 250 nM | 1000 nM |  | 
9 | < 0.2 | COc1cc2c(=O)n(CCN(C)CC#N)c3c4cc5c(cc4ncc3c2cc1OC)OCO5 | 3 nM | 528 mm3 | 980 nM | 919 mm3 | 149 mm3 | 392 mm3 | 669 mm3 | 27 nM | 222 mm3 | 5 nM | 220 nM | 4 nM | 43 nM | 370 mm3 | 
10 | < 0.2 | CCN(CC#N)CCn1c(=O)c2cc(OC)c(OC)cc2c2cnc3cc4c(cc3c21)OCO4 | 1 nM | 293 mm3 | 670 nM | 435 mm3 | 100 mm3 | 202 mm3 | 361 mm3 | 7 nM | 156 mm3 | 4 nM | 130 nM | 1 nM | 34 nM | 178 mm3 | 
11 | > 10 | C#CCN(CC)CCn1c(=O)c2cc(OC)c(OC)cc2c2cnc3cc4c(cc3c21)OCO4 | 35 nM | 331 mm3 | > 10000 nM | 488 mm3 | 115 mm3 | 204 mm3 | 349 mm3 | 110 nM | 106 mm3 | 70 nM | 2300 nM | 17 nM | 100 nM | 170 mm3 | 
